# Source: PubChem (Sanford-Burnham Center for Chemical Genomics)
# The list is not random: actives were taken first. Their share in the collection is about 2.4%.
# STEP block – blocks human striatal-enriched tyrosine phosphatase; recombinant STEP, OMFP fluorogenic substrate, fluorescence; inhibition, % at 20 µM; actives 0.25% (n = 360,000); AID 588621;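 active means inhibition at 20 µM, scaled per plate between control wells, above about 37%, limit read from the data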;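 further: 0% = DMSO with enzyme and substrate and 100% = substrate only without enzyme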
#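 System: STEP phosphatase, cell-free reaction; Buffer or medium: Bis-Tris pH 6.0 buffer with DTT, detergent; Incubation: 20 min at room temperature, dark; Measured by: fluorescence, 480/540 nm.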
# NadD inh – NadD (S. aureus) enzyme inhibition; purified NadD enzyme, colorimetric absorbance read-out; inhibition, % at 20 µM; actives 0.78% (n = 360,000); AID 602399; in the data active means inhibition above about 26%
# DNMT1 inh – blocks human DNA methyltransferase DNMT1. DNMT1 molecular beacon, Hinp1I cleavage, fluorescence. AID 588458. P26358. inhibition (reported as % activation of signal), % at 10 µM. actives 0.83% (n = 360,000); in the data active means inhibition above about 50%
# Scp1 inh – Scp-1 (human) phosphatase inhibition; Recombinant Scp1, phosphopeptide, malachite green phosphate absorbance; inhibition, % at 20 µM; actives 0.88% (n = 340,000); AID 493091;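 active means inhibition above about 50% at 20 µM, limit read from the data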;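 further: plate controls were DMSO wells with enzyme for no effect and wells lacking enzyme for full effect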
# Target sequence (Q9GZU7 76-261 limits assumed): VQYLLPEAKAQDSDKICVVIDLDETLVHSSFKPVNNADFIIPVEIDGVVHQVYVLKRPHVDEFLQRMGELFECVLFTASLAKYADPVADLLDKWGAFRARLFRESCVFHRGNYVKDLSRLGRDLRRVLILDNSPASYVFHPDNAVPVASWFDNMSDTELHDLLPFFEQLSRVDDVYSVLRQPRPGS
#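 Incubation: 45 min enzyme reaction at room temperature / System: truncated SCP-1 phosphatase (76-261aa) / Reagent: Phospho 17-mer peptide substrate / Buffer or medium: Acidic Tris acetate buffer with magnesium and detergent / Signal: absorbance at 630 nm / Doses: one concentration, 20 µM, with 1.0% DMSO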
# LMPTP inh – LMPTP (human) inhibition; P24666; recombinant LMPTP-A, OMFP fluorogenic substrate, fluorescence intensity; inhibition, % at 20 µM; actives 0.22% (n = 360,000); AID 651560;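 active means compounds that cut the enzyme signal by at least half of the control window in the single-dose screen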;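 further: plate controls were DMSO wells with enzyme plus substrate for no effect and substrate without enzyme for full effect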
# Target sequence (P24666 whole entry, looked up): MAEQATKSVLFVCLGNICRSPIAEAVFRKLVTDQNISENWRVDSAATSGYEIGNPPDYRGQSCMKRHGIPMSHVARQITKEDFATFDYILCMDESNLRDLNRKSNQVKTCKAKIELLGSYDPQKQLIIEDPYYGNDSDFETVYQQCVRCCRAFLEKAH
#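 Test system – LMPTP-A phosphatase enzyme · Quantity – 0.625 nM LMPTP-A final · Reagent – OMFP substrate, 400 µM final · Dosing – one test concentration per compound, 20 µM, with 3% DMSO overall · Timing – 50 min enzyme reaction at room temperature, protected from light · Detection – fluorescence intensity · Controls – substrate-only low control, DMSO enzyme-plus-substrate high control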
# SUMO1 PPI mod – SUMO1-SIM interaction modulation | SUMO1 binding to a labelled peptide, TR-FRET, 1 h | inhibition, % at 20 µM | actives 0.33% (n = 360,000) | AID 602429; in the data active means inhibition above about 37%
# Target sequence (P63165 whole entry, looked up): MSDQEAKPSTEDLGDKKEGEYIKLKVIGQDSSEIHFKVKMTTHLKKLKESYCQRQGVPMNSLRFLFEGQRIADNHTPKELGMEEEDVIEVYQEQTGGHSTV
# Scp-1 conf – Scp-1 (human) inhibition, single-dose confirmed; inhibition, % at 20 µM; shares compounds with Scp1 inh; recombinant SCP-1 catalytic domain, phosphate release, malachite green absorbance; actives 61% (n = 2,500);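 further: plate controls were DMSO with enzyme for no effect and buffer wells lacking enzyme for full effect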
# MG interference – counter-screen for Scp-1 inhibitors: colorimetric interference; 2,500 tested, under 10 active; apparent inhibition (interference), % at 20 µM; shares compounds with Scp1 inh; Colorimetric interference counterscreen, malachite green absorbance 630 nm;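 further: compounds added after enzyme reaction finished so only phosphate colour detection is probed; plate controls were DMSO wells with completed Scp-1 reaction for no effect and substrate wells lacking enzyme for full effect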
# Scp1 DSF – validation of human Scp-1 inhibitors by thermal shift binding; actives 25% (n = 1,500); shares compounds with Scp1 inh; thermal shift relative to vanadate control, % at 40 µM; AID 540329; Recombinant SCP1, Sypro Orange thermal shift Tm;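 active means substances whose mean melting-temperature shift, as a percentage of the reference inhibitor's shift, reaches about 5.3%, limit read from the data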;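 further: 0% = Tm of DMSO wells and 100% = Tm with sodium orthovanadate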
# Starred values were filed as active, the others as inactive; / = not tested or not shown.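 How the source made its calls, unless noted: active means inhibition of at least 30% at 20 µM; inactive means the rest.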
SMILES,STEP block,NadD inh,DNMT1 inh,Scp1 inh,LMPTP inh,SUMO1 PPI mod,Scp-1 conf,MG interference,Scp1 DSF
O=C(N/N=C/c1ccc(Cl)c([N+](=O)[O-])c1)c1cc(-c2ccccc2)nc2ccccc12,2.4,18.8,14.5,-0.9,0.0,2.6,/,/,/
CCCn1nc(NC(=O)COC)c2cc3cc(C)ccc3nc21,-1.1,8.5,0.1,62.2*,-0.4,-11.4,-10.5,-11.2,/
O=C(Nc1ccccc1Cl)C1CCCN(S(=O)(=O)c2ccc(F)cc2)C1 (centres undefined),-10.6,-3.8,0.1,-5.3,-0.1,7.4,/,/,/
O=C1N/C(=C/c2ccc(N3CCOCC3)o2)C(=O)N1c1ccccc1,-1.3,5.4,-2.1,5.4,-2.0,-12.8,/,/,/
CC(C)(C)C(=O)NC(=S)NNC(=O)c1sc2ccccc2c1Cl,1.6,-0.5,-4.1,-13.2,0.4,-1.2,/,/,/
Cc1ccccc1NC(=O)Cn1nnc(C(=O)NCc2ccco2)c1N,3.7,0.2,-1.2,-2.8,-2.2,-0.8,/,/,/
CC(C)c1ccc(OC(=O)c2cccc(S(=O)(=O)N3CCN(C)CC3)c2)cc1,-1.9,5.6,-0.8,95.6*,-2.3,3.1,86.2*,-8.2,-27.0
Clc1cccc(Cc2c(-c3cccc(Cl)c3)nc3ccc(Br)cn23)c1,3.1,16.4,-3.4,/,3.5,-3.7,/,/,/
COc1cc(/C=c2\sc3n(c2=O)CCCN=3)ccc1O,1.9,8.2,3.6,-4.9,0.0,-38.5,/,/,/
O=C(NC1CCCC1)C(c1ccncc1)N(C(=O)Cc1cccs1)c1ccc(F)cc1 (centres undefined),-1.4,-8.1,0.9,-9.8,0.6,9.7,/,/,/
Cc1csc(NC(=O)CSc2sc3c(O)cc(=O)[nH]c3c2C#N)n1,31.9,5.8,43.2,68.0*,20.4,25.2,53.2*,-17.8,12.4*
Cc1cccc(C)c1NC(=O)CN(C)C(=O)c1ccc2nc[nH]c2c1,-0.4,1.0,-1.2,50.0*,1.3,11.8,55.0*,-7.1,-2.5
COc1ccc(CNC(=O)COC(=O)CCn2c(C)csc2=O)cc1OC,1.5,-1.5,-2.6,-4.8,-0.4,-1.4,/,/,/
COc1ccc(S(=O)(=O)CCC(=O)Nc2c(C)n(C)n(-c3ccccc3)c2=O)cc1,-1.1,10.0,2.9,54.7*,-0.7,2.0,-14.7,-17.2,/
CC(=O)N(c1ccccc1)c1c(F)c(F)c(F)c(F)c1F,-1.6,5.5,-0.2,61.4*,-1.1,-1.4,-8.4,-13.1,/
O=C1NC[C@H](Cc2ccccc2)N(C[C@@H]2CCCN2C[C@H](Cc2ccc(O)cc2)N2C[C@H](Cc3ccc(O)cc3)N(CCc3ccccc3)C(=O)C2=O)C1=O,/,29.9,/,/,6.9,11.2,/,/,/
Cn1nnnc1SCC1=C(C(=O)O)N2C(=O)C(NC(=O)Cn3nc(C(F)F)cc3C3CC3)C2SC1 (centres undefined),2.9,0.2,8.9,56.1*,0.3,1.6,61.4*,-12.9,1.4
O=C(CN1C(=O)/C(=C2/SC(=S)N(CCS(=O)(=O)O)C2=O)c2ccccc21)Nc1cccc(Br)c1,86.9*,20.2,8.6,81.5*,2.4,1.3,81.1*,-13.6,15.8*
O=C(CCN1C(=O)/C(=C/c2ccc(Cl)cc2)SC1=S)Nc1cccc(C(=O)O)c1,9.8,12.8,-0.2,89.0*,1.4,-6.9,66.3*,-3.2,9.7*
CC(NC(=O)COC(=O)c1cccc(S(=O)(=O)N2CCCC2)c1)c1ccccc1 (centres undefined),-1.2,-3.1,0.5,53.0*,-1.6,-1.3,-12.6,-17.0,/
Cc1nc2ccc(S(=O)(=O)NCC(=O)N3CCCCC3)cc2s1,2.1,2.5,3.2,-1.9,-1.4,1.5,/,/,/
CC(=O)Nc1ccc(NC(=O)c2cc(-c3ccc(C)c(C)c3O)n[nH]2)cc1,0.5,-0.8,-12.4,-19.0,-0.4,5.7,/,/,/
COc1ccc(N2C=C3C(=O)C(C)(OC(=O)CCc4ccccc4)C(=O)C=C3C=C2c2ccc(C#N)cc2)cc1 (centres undefined),3.0,29.1,-8.5,1.6,3.6,-20.5,/,/,/
COc1ccc(N)c2c1C(=O)c1ccccc1C2=O,4.5,1.8,-2.4,-0.9,4.8,-10.6,/,/,/
Cc1cccc2cc(C3CC(c4ccco4)=NN3C(=O)CCC(=O)O)c(Cl)nc12 (centres undefined),-1.1,1.4,2.7,-2.7,-0.7,-0.1,/,/,/
SMILES,STEP block,NadD inh,DNMT1 inh,Scp1 inh,LMPTP inh,SUMO1 PPI mod,Scp-1 conf,MG interference,Scp1 DSF
NS(=O)(=O)c1ccc(N/N=C/c2ccncc2)cc1,0.1,2.8,1.5,-4.9,2.2,-26.4,/,/,/
COc1ccccc1Cc1c(-c2ccc(C)cc2)nc2ccc(Cl)cn12,-0.2,10.5,4.5,/,-0.1,0.0,/,/,/
CCOC(=O)C1C(=O)C(=O)N(C(C)C)C1C(=O)OCC (centres undefined),-3.1,-5.4,-0.3,-5.0,0.5,3.3,/,/,/
CC1SC(C)C(=O)N(CC(=O)Nc2ccc3c(c2)OCO3)C1=O (centres undefined),-3.9,0.4,-11.5,-5.1,0.6,-1.0,/,/,/
Cn1c(Sc2ccc(C(=O)O)cc2[N+](=O)[O-])nnc1-c1ccccc1,-2.1,-3.6,-3.0,-0.5,0.0,-24.9,/,/,/
COc1ccccc1N1CCN(S(=O)(=O)CCNC(=O)/C=C/c2ccc3c(c2)OCO3)CC1,0.8,3.2,-36.5,/,1.8,-11.5,/,/,/
Cc1cc(=O)oc2cc(NC(=S)NNC(=O)c3c(Cl)cnn3C)ccc12,12.6,1.0,-7.3,70.5*,3.1,16.6,67.3*,-6.5,-0.9
COc1ccc2c(CN3CCN(c4ccc(Cl)c(Cl)c4)CC3)cc(=O)oc2c1,1.8,-0.3,3.1,/,3.2,-0.1,/,/,/
Cc1ccc(C(=O)O)cc1NC(=O)c1ccc2c(c1)C(=O)N(c1ccc([N+](=O)[O-])cc1)C2=O,15.2,-1.2,1.6,67.5*,7.0,-20.4,62.3*,-3.8,4.4
C[C@H](CO)N1C[C@H](C)[C@@H](CN(C)Cc2ccc(C(=O)O)cc2)Oc2c(NS(=O)(=O)c3cn(C)cn3)cccc2C1=O,-1.5,0.2,6.4,61.6*,-1.9,3.4,4.8,-4.0,/
CCOC(=O)N1CCN(c2c(NCC3CCCO3)c(=O)c2=O)CC1 (centres undefined),-1.0,3.6,-3.0,81.8*,0.5,-3.4,-1.2,-7.3,/
CCCc1cc(SCC(=O)Nc2c(C)n(C)n(-c3ccccc3)c2=O)n2c(nc3ccccc32)c1C#N,/,/,/,97.7*,/,/,84.4*,-8.2,-5.3
